According to ChEMBL document CHEMBL1154219, “New Ras CAAX mimetics: design, synthesis, antiproliferative activity, and RAS prenylation inhibition” (Bioorg Med Chem Lett, 2009):
Calls of active or inactive are those of the source. The calls are words filed in the database; no cut-off is given here.

What was measured:
[1] = Antiproliferative activity against HSMC after 72 hrs; format: functional; conditions: Homo sapiens
How it was run: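 Human aortic SMCs seeded at 8 × 10⁴ cells per 35 mm dish in DMEM with 10% FCS. After 24 h, switched to 0.4% FCS for 72 h to arrest growth. Then refed with 10% FCS with or without compound (DMSO, final ≤0.5%) for 72 h at 37 °C. Cells trypsinized and counted by Coulter counter. IC50 obtained by linear regression of log concentration versus logit.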

Homo sapiens [2] = species: Homo sapiens; assay: Inhibition of Ras protein protein prenylation in HSMC assessed as unprenylated Ras accumulation at 50 uM after 72 hrs by Western blot analysis
How it was run: (§1)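 Human aortic SMCs seeded at 4 × 10⁵ cells per 60 mm dish. Growth-arrested in 0.4% FCS for 72 h, then exposed to compound in 10% FCS for 72 h at 37 °C (DMSO ≤0.5%). Cells lysed on ice in Tris pH 7.5/NaCl/NP-40 buffer with protease inhibitors; lysates cleared, protein measured by BCA. SDS-PAGE under reducing conditions, anti-Ras immunoblot, ECL detection. Unprenylated Ras seen as the slower-migrating band.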

Homo sapiens [3] = species: Homo sapiens; assay: Inhibition of Ras protein protein prenylation in HSMC assessed as unprenylated Ras accumulation at 75 uM after 72 hrs by Western blot analysis; how it was run: as §1
Homo sapiens [4] = species: Homo sapiens; assay: Inhibition of Ras protein protein prenylation in HSMC assessed as unprenylated Ras accumulation at 25 uM after 72 hrs by Western blot analysis; how it was run: as §1
Homo sapiens [5] = species: Homo sapiens; assay: Inhibition of Ras protein protein prenylation in HSMC assessed as unprenylated Ras accumulation at 10 uM after 72 hrs by Western blot analysis; how it was run: as §1
[6] = Inhibition of Ras protein protein prenylation in HSMC assessed as unprenylated Ras accumulation after 72 hrs by Western blot analysis; parameters: species or system Homo sapiens; how it was run: as §1

| SMILES | IC50 [1] [µM] | inhibition (Homo sapiens [2]) | also measured |
| --- | --- | --- | --- |
| COC(=O)CNC(=O)c1ccc(OC[C@@H]2COc3ccccc3O2)cc1-c1ccccc1OC | 35 | inactive | inhibition (Homo sapiens [3]): inactive |
| COC(=O)[C@H](CCSC)NC(=O)c1ccc(OC[C@@H]2COc3ccccc3O2)cc1-c1ccccc1C | 193 |  |  |
| COC(=O)[C@H](CCSC)NC(=O)c1ccc(OC[C@@H]2COc3ccccc3O2)cc1-c1ccccc1OC | 204 |  |  |
| COC(=O)[C@H](CC(C)C)NC(=O)c1ccc(OC[C@H]2COc3ccccc3O2)cc1-c1ccccc1OC | 32 | inactive | inhibition (Homo sapiens [4]): inactive |
| COC(=O)[C@H](CCSC)NC(=O)c1ccc(OC[C@H]2COc3ccccc3O2)cc1-c1ccccc1OC | 230 |  |  |
| COC(=O)[C@H](CCSC)NC(=O)c1ccc(C(=O)NC[C@H]2COc3ccccc3O2)cc1-c1ccccc1C | 87 |  |  |
| COC(=O)[C@H](CC(C)C)NC(=O)c1ccc(OC[C@H]2COc3ccccc3O2)cc1-c1ccccc1C | 3 | inactive | inhibition (Homo sapiens [5]): inactive |
| COC(=O)[C@H](CC(C)C)NC(=O)c1ccc(C(=O)NC[C@@H]2COc3ccccc3O2)cc1-c1ccccc1OC | 469 |  |  |
| COC(=O)[C@H](CC(C)C)NC(=O)c1ccc(OC[C@@H]2COc3ccccc3O2)cc1-c1ccccc1OC | 17 | inactive | inhibition (Homo sapiens [5]): inactive |
| COC(=O)CNC(=O)c1ccc(OC[C@H]2COc3ccccc3O2)cc1-c1ccccc1OC | 71 | inactive | inhibition (Homo sapiens [3]): inactive |
| COC(=O)CNC(=O)c1ccc(C(=O)NC[C@@H]2COc3ccccc3O2)cc1-c1ccccc1C | 89 |  |  |
| COC(=O)[C@H](CC(C)C)NC(=O)c1ccc(C(=O)NC[C@@H]2COc3ccccc3O2)cc1-c1ccccc1C | 88 |  |  |
| COC(=O)[C@H](CCSC)NC(=O)c1ccc(C(=O)NC[C@H]2COc3ccccc3O2)cc1-c1ccccc1OC | 252 |  |  |
| COC(=O)[C@H](CC(C)C)NC(=O)c1ccc(OC[C@@H]2COc3ccccc3O2)cc1-c1ccccc1C | 5.2 | inactive | inhibition (Homo sapiens [4]): inactive |
| COC(=O)[C@H](CC(C)C)NC(=O)c1ccc(C(=O)NC[C@H]2COc3ccccc3O2)cc1-c1ccccc1OC | 185 |  |  |
| COC(=O)CNC(=O)c1ccc(C(=O)NC[C@H]2COc3ccccc3O2)cc1-c1ccccc1C | 113 |  |  |
| COC(=O)[C@H](CCSC)NC(=O)c1ccc(C(=O)NC[C@@H]2COc3ccccc3O2)cc1-c1ccccc1C | 533 |  |  |
| COC(=O)CNC(=O)c1ccc(C(=O)NC[C@H]2COc3ccccc3O2)cc1-c1ccccc1OC | 122 |  |  |
| COC(=O)[C@H](CCSC)NC(=O)c1ccc(C(=O)NC[C@@H]2COc3ccccc3O2)cc1-c1ccccc1OC | 647 |  |  |
| COC(=O)CNC(=O)c1ccc(C(=O)NC[C@@H]2COc3ccccc3O2)cc1-c1ccccc1OC | 76 |  |  |
| COC(=O)[C@H](CCSC)NC(=O)c1ccc(OC[C@H]2COc3ccccc3O2)cc1-c1ccccc1C | 6.6 |  | IC50 [6]: 2.8 µM |
| COC(=O)[C@H](CC(C)C)NC(=O)c1ccc(C(=O)NC[C@H]2COc3ccccc3O2)cc1-c1ccccc1C | 103 |  |  |
| COC(=O)CNC(=O)c1ccc(OC[C@@H]2COc3ccccc3O2)cc1-c1ccccc1C | 0.7 | inactive | inhibition (Homo sapiens [4]): inactive |
| COC(=O)CNC(=O)c1ccc(OC[C@H]2COc3ccccc3O2)cc1-c1ccccc1C | 27 | 35% |  |
